Measured values collected from several papers.
Nectin-4: Nectin-4 (Homo sapiens, UniProt Q96NY8)
SIGMAR1: Sigma non-opioid intracellular receptor 1 (SIGMAR1, Homo sapiens, UniProt Q99720)
PFF0160c E182D: Dihydroorotate dehydrogenase (quinone), mitochondrial (PFF0160c, Plasmodium falciparum, UniProt Q08210, E182D)

CCCC[C@@H]1NC(=O)[C@H](Cc2ccc(O)cc2)NC(=O)[C@@H]2CCCN2C(=O)[C@H](CC(N)=O)NC(=O)[C@H](C)NC(=O)[C@H](Cc2ccccc2)NC(=O)[C@@H]2CSCCC(=O)N3CN(CN(C3)C(=O)CCSC[C@H](NC(C)=O)C(=O)N[C@@H](CC(C)(C)C)C(=O)N3CCC[C@H]3C(=O)N[C@@H](CCC(=O)O)C(=O)N[C@H](CCCCNC(=O)CCc3cn(CCOCCOCCOCCN(CCOCCOCCOCCC(=O)N[C@H]4CSCCC(=O)N5CN6CN(C5)C(=O)CCSC[C@H](NC(=O)[C@@H](CC(=O)O)NC(=O)[C@H](Cc5cccc7ccccc57)NC(=O)[C@@H]5CCCN5C4=O)C(=O)N[C@@H](CCSC)C(=O)N[C@@H](CCCCNC(=N)N)C(=O)N[C@@H](CC(=O)O)C(=O)N[C@@H](Cc4c[nH]c5ccccc45)C(=O)N[C@@H](CO)C(=O)N[C@@H]([C@@H](C)O)C(=O)N4CCC[C@H]4C(=O)N4C[C@H](O)C[C@H]4C(=O)N[C@@H](Cc4c[nH]c5ccccc45)C(=O)N[C@H](C(N)=O)CSCCC6=O)CCOCCOCCOCCn4cc(CCC(=O)NCCCC[C@H]5NC(=O)[C@H](CCC(=O)O)NC(=O)[C@@H]6CCCN6C(=O)[C@H](CC(C)(C)C)NC(=O)[C@@H](NC(C)=O)CSCCC(=O)N6CN7CN(C6)C(=O)CCSC[C@H](NC(=O)[C@H](Cc6ccc(O)cc6)NC(=O)[C@@H]6CCCN6C5=O)C(=O)N[C@@H](Cc5ccccc5)C(=O)N[C@@H](C)C(=O)N[C@@H](CC(N)=O)C(=O)N5CCC[C@H]5C(=O)N[C@@H](Cc5ccc(O)cc5)C(=O)N[C@@H](CCCC)C(=O)N[C@H](C(N)=O)CSCCC7=O)nn4)nn3)C(=O)N3CCC[C@H]3C(=O)N[C@@H](Cc3ccc(O)cc3)C(=O)N2)C(=O)CCSC[C@@H](C(N)=O)NC1=O gave a Kd of 1.9 nM (Nectin-4; binding, SPR).
Cc1cccc(CN2CCN(C(c3ccccc3)c3ccc(Cl)cc3)CC2)c1 (stereo not drawn) gave a Ki of 1250 nM (SIGMAR1; ligand displacement, radioligand).
For O=C(CNCC1CCCCC1)Nc1cc(C(F)(F)F)ccc1Cl, the IC50 was 8390 nM (PFF0160c E182D; enzyme activity, inhibitor, absorbance).
CCCC[C@@H]1NC(=O)[C@H](Cc2ccc(O)cc2)NC(=O)[C@@H]2CCCN2C(=O)[C@H](CC(=O)O)NC(=O)[C@H](C)NC(=O)[C@H](Cc2ccccc2)NC(=O)[C@@H]2CSCCC(=O)N3CN(CN(C3)C(=O)CCSC[C@@H](C(=O)N[C@@H](C)C(N)=O)NC1=O)C(=O)CCSC[C@H](NC(=O)[C@H](C)NC(C)=O)C(=O)N[C@@H]([C@@H](C)CC)C(=O)N[C@@H](CCC(=O)O)C(=O)N[C@@H](CCC(=O)O)C(=O)N[C@H](CCCCNC(=O)CCc1cn(CCOCCOCCOCCN(CCOCCOCCOCCC(=O)N[C@H]3CSCCC(=O)N4CN5CN(C4)C(=O)CCSC[C@H](NC(=O)[C@@H](CC(=O)O)NC(=O)[C@H](Cc4cccc6ccccc46)NC(=O)[C@@H]4CCCN4C3=O)C(=O)N[C@@H](CCSC)C(=O)N[C@@H](CCCCNC(=N)N)C(=O)N[C@@H](CC(=O)O)C(=O)N[C@@H](Cc3c[nH]c4ccccc34)C(=O)N[C@@H](CO)C(=O)N[C@@H]([C@@H](C)O)C(=O)N3CCC[C@H]3C(=O)N3C[C@H](O)C[C@H]3C(=O)N[C@@H](Cc3c[nH]c4ccccc34)C(=O)N[C@H](C(N)=O)CSCCC5=O)CCOCCOCCOCCn3cc(CCC(=O)NCCCC[C@H]4NC(=O)[C@H](CCC(=O)O)NC(=O)[C@H](CCC(=O)O)NC(=O)[C@H]([C@@H](C)CC)NC(=O)[C@@H](NC(=O)[C@H](C)NC(C)=O)CSCCC(=O)N5CN6CN(C5)C(=O)CCSC[C@H](NC(=O)[C@H](Cc5ccc(O)cc5)NC(=O)[C@H](CCC(N)=O)NC4=O)C(=O)N[C@@H](Cc4ccccc4)C(=O)N[C@@H](C)C(=O)N[C@@H](CC(=O)O)C(=O)N4CCC[C@H]4C(=O)N[C@@H](Cc4ccc(O)cc4)C(=O)N[C@@H](CCCC)C(=O)N[C@H](C(=O)N[C@@H](C)C(N)=O)CSCCC6=O)nn3)nn1)C(=O)N[C@@H](CCC(N)=O)C(=O)N[C@@H](Cc1ccc(O)cc1)C(=O)N2 gave a Kd of 6.8 nM (Nectin-4; binding, SPR).
The Ki of CN(C)CCOC(C)(c1ccccc1)c1ccccn1 (stereo not drawn) is reported as > 10000 nM (SIGMAR1; ligand displacement, radioligand).
For CCCCN(C)CC#Cc1ccc2[nH]c(C)c(Cl)c(=O)c2c1, the IC50 was 4550 nM (Dihydroorotate dehydrogenase (quinone), mitochondrial (PFF0160c, Plasmodium falciparum, UniProt Q08210); enzyme activity, inhibitor, absorbance).
The Ki of Cc1c(-c2ccccc2)oc2c(C(=O)OCCN3CCCCC3)cccc2c1=O is reported as > 10000 nM (SIGMAR1; ligand displacement, radioligand).
For CCCC[C@@H]1NC(=O)[C@H](Cc2ccc(O)cc2)NC(=O)[C@@H]2CCCN2C(=O)[C@H](CC(=O)O)NC(=O)[C@H](C)NC(=O)[C@H](Cc2ccccc2)NC(=O)[C@@H]2CSCCC(=O)N3CN(CN(C3)C(=O)CCSC[C@H](NC(C)=O)C(=O)N[C@@H](CC(C)(C)C)C(=O)N3CCC[C@H]3C(=O)N[C@@H](CCC(=O)O)C(=O)N[C@H](CCCCNC(=O)CCc3cn(CCOCCOCCOCCOCCOCCC(=O)N[C@H]4CSCCC(=O)N5CN6CN(C5)C(=O)CCSC[C@H](NC(=O)[C@@H](CC(=O)O)NC(=O)[C@H](Cc5cccc7ccccc57)NC(=O)[C@@H]5CCCN5C4=O)C(=O)N[C@@H](CCSC)C(=O)N[C@@H](CCCCNC(=N)N)C(=O)N[C@@H](CC(=O)O)C(=O)N[C@@H](Cc4c[nH]c5ccccc45)C(=O)N[C@@H](CO)C(=O)N[C@@H]([C@@H](C)O)C(=O)N4CCC[C@H]4C(=O)N4C[C@H](O)C[C@H]4C(=O)N[C@@H](Cc4c[nH]c5ccccc45)C(=O)N[C@H](C(N)=O)CSCCC6=O)nn3)C(=O)N3CCC[C@H]3C(=O)N[C@@H](Cc3ccc(O)cc3)C(=O)N2)C(=O)CCSCCNC1=O, the Kd was 1.6 nM (Nectin-4; binding, SPR).
For CCc1nc2nc(C)cc(Nc3cc(C)cc(C)c3)n2n1, the IC50 was 8560 nM (PFF0160c E182D; enzyme activity, inhibitor, absorbance).
N[C@@H](C[C@]1(C(=O)O)C[C@H]2OC[C@@H](O)[C@@H](O)[C@H]2O1)C(=O)O gave a Ki of 972 nM (Glutamate receptor ionotropic, kainate 2 (Grik2, Rattus norvegicus, UniProt P42260, A518T/Y443F); ligand displacement, radioligand).
O=C(c1ccc(F)cc1)C1CCN(C2Cc3ccccc3CC2O)CC1 (single isomer, unassigned; (-)) gave a Ki of 24.7 nM (Vesicular acetylcholine transporter (SLC18A3, Homo sapiens, UniProt Q16572); ligand displacement, radioligand).
The Ki of FC(F)(F)c1ccc2c(c1)N(CCCN1CCN(CCCl)CC1)c1ccccc1S2 is reported as 580 nM (SIGMAR1; ligand displacement, radioligand).
The IC50 of CCC(c1ccccc1)c1nn2c(-c3cccs3)nnc2s1 (stereo not drawn) is reported as 171 nM (PFF0160c E182D; enzyme activity, inhibitor, absorbance).
For CN1CCN(C2=Nc3ccccc3Oc3ccc(Cl)cc32)CC1, the Ki was > 10000 nM (SIGMAR1; ligand displacement, radioligand).
The Kd of CCCC[C@@H]1NC(=O)[C@H](Cc2ccc(O)cc2)NC(=O)[C@@H]2CCCN2C(=O)[C@H](CC(=O)O)NC(=O)[C@H](C)NC(=O)[C@H](Cc2ccccc2)NC(=O)[C@@H]2CSCCC(=O)N3CN(CN(C3)C(=O)CCSC[C@@H](C(=O)N[C@@H](CNC(=O)CCOCCOCCOCCOCCOCCn3cc(CCC(=O)N[C@H]4CSCCC(=O)N5CN6CN(C5)C(=O)CCSC[C@H](NC(=O)[C@@H](CC(=O)O)NC(=O)[C@H](Cc5cccc7ccccc57)NC(=O)[C@@H]5CCCN5C4=O)C(=O)N[C@@H](CCSC)C(=O)N[C@@H](CCCCNC(=N)N)C(=O)N[C@@H](CC(=O)O)C(=O)N[C@@H](Cc4c[nH]c5ccccc45)C(=O)N[C@@H](CO)C(=O)N[C@@H]([C@@H](C)O)C(=O)N4CCC[C@H]4C(=O)N4C[C@H](O)C[C@H]4C(=O)N[C@@H](Cc4c[nH]c5ccccc45)C(=O)N[C@H](C(N)=O)CSCCC6=O)nn3)C(N)=O)NC1=O)C(=O)CCSC[C@H](NC(C)=O)C(=O)N[C@@H](CC(C)(C)C)C(=O)N1CCC[C@H]1C(=O)N[C@@H](CCC(=O)O)C(=O)N[C@H](C)C(=O)N1CCC[C@H]1C(=O)N[C@@H](Cc1ccc(O)cc1)C(=O)N2 is reported as 1.1 nM (Nectin-4; binding, SPR).
